Screening results (PubChem)
Rows were chosen to be rich in hits. Some 2.2% of all compounds tested hit in one or more screens of this group.
V-ATPase pH = alters yeast V-ATPase proton transport. S. cerevisiae, pHLuorin cytosolic pH fluorescence. response, % at 10 µM. 350,000 tested, 0.37% active. AID 504577; in the data active means response mostly above about 7.3%, no sharp cut-off; inactive means mostly below about 5.4%; further: actives read high
NR2E3 ag-1 = NR2E3 (human) agonism; Q9Y5X4; GST-NR2E3/biotin-RetCOR TR-FRET, 1536-well; inhibition of corepressor binding, % at 4.78 µM; 320,000 tested, 0.12% active; AID 2300;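 active means percent inhibition above the cutoff of mean plus 3 SD of all tested compounds, set per screening campaign, cut at about 20% in these data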
Target sequence (Q9Y5X4 whole entry, looked up): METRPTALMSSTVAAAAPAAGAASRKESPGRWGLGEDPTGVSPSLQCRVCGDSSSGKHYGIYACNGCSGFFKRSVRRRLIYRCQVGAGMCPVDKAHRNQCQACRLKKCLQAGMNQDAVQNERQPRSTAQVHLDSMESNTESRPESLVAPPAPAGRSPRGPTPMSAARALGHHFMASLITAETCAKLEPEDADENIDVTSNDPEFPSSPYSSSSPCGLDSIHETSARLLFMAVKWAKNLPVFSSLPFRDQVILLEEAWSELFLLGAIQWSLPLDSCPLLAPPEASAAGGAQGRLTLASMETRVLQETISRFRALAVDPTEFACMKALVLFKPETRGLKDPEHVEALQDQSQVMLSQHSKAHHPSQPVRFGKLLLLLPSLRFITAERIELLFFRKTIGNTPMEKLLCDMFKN
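Material: NR2E3–RetCOR corepressor complex / Amount: 1.35 nM GST-NR2E3 / Medium: Tris pH 7.5 / Compound: single nominal compound dose of 4.8 µM / Incubation: 5 h at 4 °C / Technique: TR-FRET, Eu(K)-anti-GST donor, streptavidin-D2 acceptor, ex 340, em 617/671 nm / Read-out basis: percent loss of FRET ratio relative to control wells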
GalR3 antagonist = blocks the human galanin receptor 3; AID 651719; 360,000 tested, 0.44% active; inhibition, % at 3 µM; HEK293 GalR3-CNG cAMP membrane potential fluorescence; galR3 body fused to GalR1 C-terminus; O60755;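 active means inhibition above the screen-wide average plus 3 SD, cut at about 13% in these data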;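 further: forskolin and galanin both at EC90 stimulate the cells; cAMP rise reported by CNG channel membrane potential dye signal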
Target sequence (O60755 1-299 limits assumed): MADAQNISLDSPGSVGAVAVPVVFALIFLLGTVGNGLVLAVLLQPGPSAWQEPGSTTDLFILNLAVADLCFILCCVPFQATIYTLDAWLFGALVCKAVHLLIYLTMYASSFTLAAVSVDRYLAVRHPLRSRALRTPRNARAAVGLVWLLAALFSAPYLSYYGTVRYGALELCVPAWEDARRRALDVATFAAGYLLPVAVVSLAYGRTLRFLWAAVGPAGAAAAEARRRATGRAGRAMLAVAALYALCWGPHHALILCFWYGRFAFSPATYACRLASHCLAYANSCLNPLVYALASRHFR
NR2E3 ag-2 = human photoreceptor-specific nuclear receptor agonism; CHO-S Gal4-NCOR/VP16-NR2E3 two-hybrid, luciferase; inhibition of corepressor binding, % at 3.98 µM; 360,000 tested, 0.35% active; AID 602229;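 active means inhibition above the mean of all tested compounds plus 3 SD, cut at about 70% in these data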;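 further: higher means lower luciferase signal from less NR2E3 corepressor binding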
GAA850 FXN act = frataxin GAA850 promoter activation; HEK293 lucGAA850 FXN promoter luciferase reporter, 24 h; percent of 10 µM SAHA response; activation, % at 6 µM; 360,000 tested, 0.56% active;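 active means activation above the average of all compounds screened plus 3 SD, cutoff fixed separately per campaign, cut at about 7.5% in these data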
HIV Env fusion = inhibitors of HIV Env-mediated cell fusion. HeLa-JRFL Env/CEM21 cell fusion, luciferase. inhibition, % at 12.3 µM. 360,000 tested, 1.1% active. AID 651610;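 active means mean replicate inhibition score of at least 50 and every replicate individually at or above 50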
GAA30 FXN cntr = counter-screen for GAA850 frataxin promoter activators: GAA30 promoter activation | shares compounds with GAA850 FXN act | HEK293 lucGAA30 FXN promoter luciferase, 24 h; DMSO = 0%, 5 µM ipriflavone = 100% | activation, % at 6 µM | 1,900 tested, 66% active;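 active means mean activation above the mean of solvent-only control wells plus 3 SD, cut at about 22% in these data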;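 further: counterscreen of GAA850 promoter hits where activity marks nonselective or luminescence artifacts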
FXN GAA850 conf = GAA850 FXN promoter activation confirmation. activation, % at 6 µM. AID 588351. HEK293 lucGAA850 FXN promoter luciferase reporter, 24 h; 100% = activation by SAHA. 1,900 tested, 86% active. shares compounds with GAA850 FXN act;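 active means mean activation above a set limit taken from the primary screen, cut at about 8% in these data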
Large screens that a line does not name were inactive (follow-up assays come after a bar, where shown).

Cc1cc2c([nH]c3ccccc32)c2c1OC(C)(C)C=C2	GAA850 FXN act 8.2 (no result: HIV Env fusion) | GAA30 FXN cntr 124 | FXN GAA850 conf 46
Clc1ccc2c(c1)-c1ccccc1C1=NCCN12	GAA850 FXN act 33 (no result: NR2E3 ag-1) | GAA30 FXN cntr inactive | FXN GAA850 conf 139
Cc1ccc(NC(=O)c2ccc([N+](=O)[O-])o2)cc1C	GAA850 FXN act 7.7 | GAA30 FXN cntr 56 | FXN GAA850 conf 35
CC(Oc1ccc2c(-c3ccccc3)cc(=O)oc2c1)C(=O)NCCCn1ccnc1 (stereo not given)	GAA850 FXN act 8.7 (no result: HIV Env fusion) | GAA30 FXN cntr inactive | FXN GAA850 conf inactive
N#CCn1cnc2sc(-c3ccccc3)cc2c1=O	GAA850 FXN act 9.2 | GAA30 FXN cntr 76 | FXN GAA850 conf 28
O=C(NC[C@H]1CC[C@@H]2[C@@H](CN2C(=O)Cc2ccncc2)O1)C1CCOCC1	none (no result: V-ATPase pH, NR2E3 ag-1, GalR3 antagonist, NR2E3 ag-2, GAA850 FXN act)
Cn1/c(=N\NC(=O)c2ccccc2Cl)sc2ccccc21	GAA850 FXN act 8.1 | GAA30 FXN cntr 103.6 | FXN GAA850 conf 26.9
NS(=O)(=O)c1cccc(NC(=O)CSc2nn(-c3ccccc3)c(=S)s2)c1	none
Cc1noc(C)c1NC(=O)N[C@H]1C=C[C@@H](CC(=O)N2CCCCC2)O[C@H]1CO	none (no result: V-ATPase pH, NR2E3 ag-1, GalR3 antagonist, NR2E3 ag-2, GAA850 FXN act)
C[C@@H]1CN([C@H](C)CO)C(=O)Cc2cc(NC(=O)C3CCCCC3)ccc2O[C@@H]1CN(C)Cc1ccc(Cl)c(Cl)c1	none (no result: V-ATPase pH, NR2E3 ag-1, GalR3 antagonist, NR2E3 ag-2, GAA850 FXN act)
C[C@@H]1CCCCO[C@H](CN(C)S(=O)(=O)c2cccs2)[C@@H](C)CN([C@H](C)CO)C(=O)c2cc(NS(=O)(=O)c3cn(C)cn3)ccc2O1	none (no result: V-ATPase pH, NR2E3 ag-1, GalR3 antagonist, NR2E3 ag-2, GAA850 FXN act)
Cc1nn(-c2ccccc2Cl)c(Cl)c1/C=N/Nc1cccc(C(=O)O)c1	GAA850 FXN act 7.8 | GAA30 FXN cntr 119 | FXN GAA850 conf 41
Cn1nc(N)c2ncc(-c3ccc(Cl)cc3)nc21	GAA850 FXN act 9.7 (no result: NR2E3 ag-1) | GAA30 FXN cntr 98.5 | FXN GAA850 conf 30.1
COCC(=O)Nc1ccc2c(c1)[C@@H]1C[C@H](CC(=O)NCc3ccccc3F)O[C@H](CO)[C@@H]1O2	none (no result: V-ATPase pH, NR2E3 ag-1, GalR3 antagonist, NR2E3 ag-2, GAA850 FXN act)
CCN(CC)S(=O)(=O)c1ccc2c(c1)C(=NO)c1cc(S(=O)(=O)N(CC)CC)ccc1-2	GAA850 FXN act 10 | GAA30 FXN cntr inactive | FXN GAA850 conf 19
C[C@H]1CN([C@@H](C)CO)S(=O)(=O)c2ccc(C#Cc3ccccn3)cc2O[C@H]1CN(C)Cc1ccccc1	none (no result: V-ATPase pH, NR2E3 ag-1, GalR3 antagonist, NR2E3 ag-2, GAA850 FXN act)
C[C@@H]1CCCCO[C@@H](CN(C)C(=O)Nc2ccc3c(c2)OCO3)[C@H](C)CN([C@H](C)CO)C(=O)c2cc(NS(C)(=O)=O)ccc2O1	none (no result: V-ATPase pH, NR2E3 ag-1, GalR3 antagonist, NR2E3 ag-2, GAA850 FXN act)
CNC[C@H]1Oc2ccc(NC(=O)NC(C)C)cc2C(=O)N([C@@H](C)CO)C[C@@H]1C	none (no result: V-ATPase pH, NR2E3 ag-1, GalR3 antagonist, NR2E3 ag-2, GAA850 FXN act)
CC(=O)Nc1ccc2c(c1)Cc1cc(N3C(=O)C=CC3=O)ccc1-2	GAA850 FXN act 11 (no result: NR2E3 ag-1) | GAA30 FXN cntr inactive | FXN GAA850 conf inactive
COc1ccc(NC(=O)CSCC(=O)Nc2cc(Cl)ccc2N2CCCC2)cc1	GAA850 FXN act 8.5 (no result: HIV Env fusion) | GAA30 FXN cntr inactive | FXN GAA850 conf inactive
CN(C)CCNc1ccc2ncn3c4ccc(O)cc4c(=O)c1c23	GAA850 FXN act 8.4 (no result: NR2E3 ag-1) | GAA30 FXN cntr inactive | FXN GAA850 conf 26
COCC(=O)Nc1nnc(-c2ccc(C(C)(C)C)cc2)s1	GAA850 FXN act 8.3 | GAA30 FXN cntr 124.4 | FXN GAA850 conf 37.0
COc1c(O)ccc(/C=N/NC(=O)c2ccc3c(c2)OCCO3)c1[N+](=O)[O-]	GAA850 FXN act 7.7 | GAA30 FXN cntr 71 | FXN GAA850 conf 19
COc1ccc(-c2nsc3c(N4CCN(S(=O)(=O)c5ccccc5F)CC4)ncnc23)cc1	none (no result: HIV Env fusion)
COc1ccc(-c2cn(CC[C@@H]3CC[C@H](NC(=O)Cc4ccccn4)[C@H](CO)O3)nn2)cc1	none (no result: V-ATPase pH, NR2E3 ag-1, GalR3 antagonist, NR2E3 ag-2, GAA850 FXN act)
O=C(Nc1ccc2c(c1)[C@H]1C[C@@H](CC(=O)N3CCOCC3)O[C@@H](CO)[C@H]1O2)NC1CCCCC1	none (no result: V-ATPase pH, NR2E3 ag-1, GalR3 antagonist, NR2E3 ag-2, GAA850 FXN act)
O=C(Cc1nc2ccccc2[nH]c1=O)c1ccccc1	GAA850 FXN act 8.8 (no result: NR2E3 ag-1) | GAA30 FXN cntr 140.4 | FXN GAA850 conf 52.5
CC(C)Cc1nnc(NC(=O)c2cc3c(s2)CCC3)s1	GAA850 FXN act 8.2 | GAA30 FXN cntr 95 | FXN GAA850 conf 29
C[C@H](CO)N1C[C@H](C)[C@@H](CN(C)C(=O)Cc2ccccc2)OCCCC[C@H](C)Oc2ccc(NC(=O)Nc3ccc4c(c3)OCO4)cc2C1=O	none (no result: V-ATPase pH, NR2E3 ag-1, GalR3 antagonist, NR2E3 ag-2, GAA850 FXN act)
COc1ccccc1-c1nc(-c2ccc(C)nc2OC)no1	GAA850 FXN act 8.8 | GAA30 FXN cntr 121.0 | FXN GAA850 conf 40.2
O=C1N/C(=C/c2ccc(N3CCOCC3)o2)C(=O)N1c1ccccc1	GAA850 FXN act 10.8 | GAA30 FXN cntr 54.1 | FXN GAA850 conf 18.9
C=CCNc1sc(C(=O)c2ccccc2)c(N)c1-c1nc2ccccc2s1	GAA850 FXN act 8.0 (no result: GalR3 antagonist, HIV Env fusion) | GAA30 FXN cntr inactive | FXN GAA850 conf 10.7
CCN(C[C@H]1N[C@@](CC)(C(=O)OC)[C@H]2C(=O)N(Cc3ccccc3)C(=O)[C@@H]12)S(=O)(=O)c1ccc(-c2ccccc2)cc1	none (no result: NR2E3 ag-1)
COc1ccc(-c2cn3cc(C)ccc3n2)cc1OC	none
Cc1ccc(O)c(-c2cc(-c3ccccc3[N+](=O)[O-])[nH]n2)c1	none
O=C(CS(=O)(=O)c1ccccc1)N1CCc2ccccc21	GAA850 FXN act 8.5 | GAA30 FXN cntr 99 | FXN GAA850 conf 30
C[C@H]1CN([C@@H](C)CO)C(=O)Cc2cc(NS(=O)(=O)c3ccccc3)ccc2O[C@@H]1CN(C)Cc1ccc(-c2ccccc2)cc1	none (no result: V-ATPase pH, NR2E3 ag-1, GalR3 antagonist, NR2E3 ag-2, GAA850 FXN act)
COc1cc2c(cc1NC(=O)C1CCCO1)oc1ccccc12 (stereo not given)	GAA850 FXN act 8.6 | GAA30 FXN cntr 109 | FXN GAA850 conf 31
Cc1ccc(Nc2nc(N)c([N+](=O)[O-])c(NCc3ccco3)n2)cc1C	GAA850 FXN act 7.8 (no result: HIV Env fusion) | GAA30 FXN cntr 92 | FXN GAA850 conf 44
Cc1ccc(/C=C/C(=O)N2CCN(S(=O)(=O)c3ccc(C)c(C)c3)CC2)o1	GAA850 FXN act 7.6 | GAA30 FXN cntr inactive | FXN GAA850 conf inactive
C=CCN(Cc1ccc(OC)c(OC)c1)C(=O)c1cc2cc(F)ccc2[nH]1	GAA850 FXN act 13, HIV Env fusion 76 | GAA30 FXN cntr 27 | FXN GAA850 conf 16
Cc1cc(C(=O)Nc2cccc3c2O[C@H](CN(C)S(C)(=O)=O)[C@H](C)CN([C@@H](C)CO)C3=O)n(C)n1	none (no result: V-ATPase pH, NR2E3 ag-1, GalR3 antagonist, NR2E3 ag-2, GAA850 FXN act)
